Experimental data as given in ChEMBL document CHEMBL4811241, “Revisiting Pyrazolo[3,4-d]pyrimidine Nucleosides as Anti-Trypanosoma cruzi and Antileishmanial Agents” (J Med Chem, 2021).

Columns and labels:
[1] = Selectivity index, ratio of CC50 for human MRC-5 SV2 cells to IC50 for antitrypanosomal activity against nifurtimox-sensitive Trypanosoma cruzi Tulahuen CL2 infected in human MRC-5 SV2 cells; assay type: toxicity, cell-based; conditions: read-out: Ratio CC50/IC50
How it was run: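 Ratio of MRC-5SV2 CC50 (3-day resazurin assay) to IC50 against T. cruzi amastigotes in MRC-5SV2 cells (7-day CPRG assay).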

[2] = Cytotoxicity against human MRC-5 SV2 cells assessed as reduction in cell growth measured after 3 days by resazurin dye based fluorometric analysis; conditions: time 3 day
[3] = Cytotoxicity against Swiss mouse peritoneal macrophages assessed as cell detachment, lysis and granulation measured after 5 days by microscopic analysis; assay type: cell-based, Peritoneal macrophage; conditions: time 5 day
How it was run: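 Scored within the Leishmania macrophage assay over 5 days: detachment, lysis and granulation judged semi-quantitatively by microscopy across at least 500 cells. CC50 derived from % reduction in normal cells versus untreated wells.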

Trypanosoma cruzi = experiment: Antitrypanosomal activity against nifurtimox-sensitive Trypanosoma cruzi Tulahuen CL2 infected in human MRC-5 SV2 cells assessed as inhibition of parasite growth measured after 7 days by spectrophotometric analysis; assay type: functional, organism-based; conditions: Tulahuen CL2, MRC-5 SV2, 168 h
Leishmania infantum = experiment: Antileishmanial activity against amastigote form of Leishmania infantum MHOM/MA(BE)/67 infected in Swiss mouse peritoneal macrophages assessed as reduction in parasite growth treated at 2 hrs post-infection and measured after 5 days by Giemsa staining based microscopic analysis; assay type: functional, organism-based; conditions: MHOM/MA(BE)/67, Peritoneal macrophage
How it was run: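 Swiss mouse peritoneal macrophages, harvested after 2-day potato-starch stimulation, infected 48 h after plating; compounds added 2 h post-infection.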

Row | Compound | selectivity ratio [1] | CC50 at 72 h [2] | CC50 at 120 h [3] | IC50 (Trypanosoma cruzi) | IC50 (Leishmania infantum)
1 | Nc1ncnc2c1c(-c1ccc(F)c(Cl)c1)nn2[C@@H]1O[C@H](CO)[C@@H](O)[C@H]1O | > 14 | > 64 µM | > 64 µM | 4.66 µM | > 64 µM
2 | Nc1ncnc2c1c(N1CCCC1)nn2[C@@H]1O[C@H](CO)[C@@H](O)[C@H]1O | – | > 64 µM | > 64 µM | > 64 µM | > 64 µM
3 | N#Cc1cc(-c2ccc(-c3nn([C@@H]4O[C@H](CO)[C@@H](O)[C@H]4O)c4ncnc(N)c34)cc2C#N)ccc1Cl | – | > 64 µM | > 64 µM | > 64 µM | > 64 µM
4 | Nc1ncnc2c1c(-c1ccc([N+](=O)[O-])cc1)nn2[C@@H]1O[C@H](CO)[C@@H](O)[C@H]1O | > 6 | > 64 µM | > 64 µM | 10.3 µM | > 64 µM
5 | COc1cc(-c2nn([C@@H]3O[C@H](CO)[C@@H](O)[C@H]3O)c3ncnc(N)c23)ccc1Cl | > 56 | > 64 µM | > 64 µM | 1.14 µM | > 64 µM
6 | O=c1[nH]cnc2c1cnn2[C@@H]1O[C@H](CO)C[C@H]1O | – | > 64 µM | > 64 µM | > 64 µM | > 64 µM
7 | CCOc1cc(-c2nn([C@@H]3O[C@H](CO)[C@@H](O)[C@H]3O)c3ncnc(N)c23)ccc1Cl | > 1 | > 64 µM | > 64 µM | 45.3 µM | > 64 µM
8 | Nc1ncnc2c1c(-c1ccccc1)nn2[C@@H]1O[C@H](CO)[C@@H](O)[C@H]1O | > 5 | > 64 µM | > 64 µM | 13.1 µM | > 64 µM
9 | N#Cc1cc(-c2nn([C@@H]3O[C@H](CO)[C@@H](O)[C@H]3O)c3ncnc(N)c23)ccc1Cl | – | > 64 µM | > 64 µM | > 64 µM | > 64 µM
10 | CCc1nn([C@@H]2O[C@H](CO)[C@@H](O)[C@H]2O)c2ncnc(N)c12 | – | > 64 µM | > 64 µM | > 64 µM | > 64 µM
11 | Cc1ccc(-c2nn([C@@H]3O[C@H](CO)[C@@H](O)[C@H]3O)c3ncnc(N)c23)cc1 | > 36 | > 64 µM | > 64 µM | 1.77 µM | > 64 µM
12 | Nc1ncnc2c1c(-c1ccc(F)c(F)c1)nn2[C@@H]1O[C@H](CO)[C@@H](O)[C@H]1O | > 15 | > 64 µM | > 64 µM | 4.24 µM | > 64 µM
13 | Nc1ncnc2c1c(-c1nnn[nH]1)nn2[C@@H]1O[C@H](CO)[C@@H](O)[C@H]1O | – | > 64 µM | > 64 µM | > 64 µM | > 64 µM
14 | Nc1ncnc2c1c(-c1ccc(Cl)c(F)c1)nn2[C@@H]1O[C@H](CO)[C@@H](O)[C@H]1O | > 54 | > 64 µM | > 64 µM | 1.19 µM | > 64 µM
15 | Nc1ncnc2c1c(Oc1ccc(Cl)cc1)nn2[C@@H]1O[C@H](CO)[C@@H](O)[C@H]1O | – | > 64 µM | > 64 µM | > 64 µM | > 64 µM
16 | Nc1ncnc2c1c(-c1cccs1)nn2[C@@H]1O[C@H](CO)[C@@H](O)[C@H]1O | 3 | 32 µM | > 64 µM | 10.4 µM | > 64 µM
17 | Nc1ncnc2c1c(C(=O)NCc1ccccc1)nn2[C@@H]1O[C@H](CO)[C@@H](O)[C@H]1O | – | > 64 µM | > 64 µM | > 64 µM | > 64 µM
18 | Nc1ncnc2c1cnn2[C@H]1C[C@H](O)[C@@H](CO)O1 | – | > 64 µM | > 64 µM | > 64 µM | > 64 µM

Row | Compound | selectivity ratio [1] | CC50 at 72 h [2] | CC50 at 120 h [3] | IC50 (Trypanosoma cruzi) | IC50 (Leishmania infantum)
19 | Cn1cc(-c2nn([C@@H]3O[C@H](CO)[C@@H](O)[C@H]3O)c3ncnc(N)c23)cn1 | > 1 | > 64 µM | > 64 µM | 45.3 µM | > 64 µM
20 | Nc1ncnc2c1c(-c1ccc(Cl)c(Cl)c1)nn2[C@@H]1O[C@H](CO)[C@@H](O)[C@H]1O | > 23 | > 64 µM | > 64 µM | 2.82 µM | > 64 µM
21 | Nc1ncnc2c1c(-c1ccc(Cl)s1)nn2[C@@H]1O[C@H](CO)[C@@H](O)[C@H]1O | 14 | 47.3 µM | > 64 µM | 2.56 µM | > 64 µM
22 | O=c1[nH]cnc2c1c(Br)nn2[C@@H]1O[C@H](CO)[C@@H](O)[C@H]1O | – | > 64 µM | > 64 µM | > 64 µM | > 64 µM
23 | Nc1ncnc2c1cnn2[C@@H]1O[C@H](CO)[C@@H](F)[C@H]1O | – | > 64 µM | > 64 µM | > 64 µM | > 64 µM
24 | COc1ccc(-c2nn([C@@H]3O[C@H](CO)[C@@H](O)[C@H]3O)c3ncnc(N)c23)cc1 | > 4 | > 64 µM | > 64 µM | 18.2 µM | > 64 µM
25 | O=c1[nH]cnc2c1cnn2[C@@H]1O[C@H](CO)[C@@H](F)[C@H]1O | – | > 64 µM | > 64 µM | > 64 µM | > 64 µM
26 | O=c1[nH]cnc2c1c(Br)nn2[C@@H]1O[C@H](CO)[C@@H](F)[C@H]1O | – | > 64 µM | > 64 µM | > 64 µM | > 64 µM
27 | Nc1ncnc2c1c(C(=O)N1CCCC1)nn2[C@@H]1O[C@H](CO)[C@@H](O)[C@H]1O | – | > 64 µM | > 64 µM | > 64 µM | > 64 µM
28 | Nc1ncnc2c1c(CN1CCOCC1)nn2[C@@H]1O[C@H](CO)[C@@H](O)[C@H]1O | – | > 64 µM | > 64 µM | > 64 µM | > 64 µM
29 | Oc1ncnc2[nH]nc(Br)c12 | – | > 64 µM | > 64 µM | > 64 µM | > 64 µM
30 | Nc1ncnc2c1cnn2[C@@H]1O[C@H](CO)C[C@H]1O | – | > 64 µM | > 64 µM | > 64 µM | > 64 µM
31 | Nc1ncnc2c1c(C1CC1)nn2[C@@H]1O[C@H](CO)[C@@H](O)[C@H]1O | – | > 64 µM | > 64 µM | > 64 µM | > 64 µM
32 | CCCCCCCCCCCCCCCCOP(=O)([O-])OCC[N+](C)(C)C [MILTEFOSINE] | – | – | – | – | 7.47 µM
33 | CC(C)(C)c1ccc(-c2nn([C@@H]3O[C@H](CO)[C@@H](O)[C@H]3O)c3ncnc(N)c23)cc1 | – | > 64 µM | > 64 µM | > 64 µM | > 64 µM
34 | O=c1[nH]cnc2c1c(Br)nn2[C@@H]1O[C@H](CO)C[C@H]1O | – | > 64 µM | > 64 µM | > 64 µM | > 64 µM
35 | Nc1ncnc2c1c(Br)nn2[C@H]1C[C@H](O)[C@@H](CO)O1 | – | 24.9 µM | > 64 µM | 53.2 µM | > 64 µM
36 | Nc1ncnc2c1c(Br)nn2[C@@H]1O[C@H](CO)C[C@H]1O | – | 2.2 µM | > 64 µM | 38.5 µM | > 64 µM
